In ChEMBL document CHEMBL1817601, “6,7-Dihydro-5H-cyclopenta[d]pyrazolo[1,5-a]pyrimidines and their derivatives as novel corticotropin-releasing factor 1 receptor antagonists” (Bioorg Med Chem, 2011):
pEC50, pIC50: −log10 of the molar value. The source made the active and inactive calls. No cut-off for these calls is given here.

Key:
[1] = biological target: T1, Corticotropin-releasing factor receptor 1 (Homo sapiens, UniProt P34998); experiment: Displacement of [125I]CRF from human corticotropin-releasing factor receptor 1 expressed in CHO-K1 cells after 2 hrs by gamma counting; type: cell-based
T1 sequence (P34998 whole entry): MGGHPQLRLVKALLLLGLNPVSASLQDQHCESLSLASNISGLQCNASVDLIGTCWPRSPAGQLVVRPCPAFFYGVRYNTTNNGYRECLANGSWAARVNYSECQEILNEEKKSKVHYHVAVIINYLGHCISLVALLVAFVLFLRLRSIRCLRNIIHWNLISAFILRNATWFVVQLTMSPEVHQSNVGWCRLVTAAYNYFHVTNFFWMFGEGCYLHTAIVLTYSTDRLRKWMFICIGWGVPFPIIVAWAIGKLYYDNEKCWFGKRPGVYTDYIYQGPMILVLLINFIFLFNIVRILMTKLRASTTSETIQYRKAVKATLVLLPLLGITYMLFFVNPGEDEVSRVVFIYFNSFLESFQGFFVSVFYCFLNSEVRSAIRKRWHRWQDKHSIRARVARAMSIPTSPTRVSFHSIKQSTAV
How it was run: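 Crude membranes prepared from CRF1-expressing CHO-K1 cells in 50 mmol/l Tris-HCl with 10 mmol/l MgCl2, 2 mmol/l EDTA and aprotinin. Membranes incubated with 0.5 nmol/l (stock) ¹²⁵I human/rat CRF and compound (1–10,000 nmol/l) for 2 h at room temperature. Reaction ended by centrifugation, pellet washed with PBS/0.01% Triton X-100. IC50 of specific binding taken from concentration–response curves.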

[2] = biological target: T1, Corticotropin-releasing factor receptor 1; experiment: Antagonist activity at human corticotropin-releasing factor receptor 1 expressed in CHO-K1 cells assessed as inhibition of CRF-induced cAMP production after 15 mins by enzyme immunoassay; type: functional, cell-based
How it was run: (§1)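 CHO-K1 cells expressing CRF1 seeded at 1 × 10⁴ cells/well and incubated overnight. Cells washed with F-12, then preincubated 10 min at 37 °C in F-12 with 1 mmol/l IBMX. Compound (1–10,000 nmol/l) added with medium containing 10 nmol/l CRF (stock), then 15 min at 37 °C. Cells chilled and cAMP measured by enzyme immunoassay, blank-corrected; IC50 taken from concentration–response curves.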

[3] = biological target: T2, Corticotropin-releasing factor receptor 1 (Rattus norvegicus, UniProt P35353); experiment: Antagonist activity at rat corticotropin-releasing factor receptor 1 expressed in CHO-K1 cells assessed as inhibition of CRF-induced cAMP production after 15 mins by enzyme immunoassay; type: functional, cell-based; how it was run: as §1
T2 sequence (P35353 whole entry): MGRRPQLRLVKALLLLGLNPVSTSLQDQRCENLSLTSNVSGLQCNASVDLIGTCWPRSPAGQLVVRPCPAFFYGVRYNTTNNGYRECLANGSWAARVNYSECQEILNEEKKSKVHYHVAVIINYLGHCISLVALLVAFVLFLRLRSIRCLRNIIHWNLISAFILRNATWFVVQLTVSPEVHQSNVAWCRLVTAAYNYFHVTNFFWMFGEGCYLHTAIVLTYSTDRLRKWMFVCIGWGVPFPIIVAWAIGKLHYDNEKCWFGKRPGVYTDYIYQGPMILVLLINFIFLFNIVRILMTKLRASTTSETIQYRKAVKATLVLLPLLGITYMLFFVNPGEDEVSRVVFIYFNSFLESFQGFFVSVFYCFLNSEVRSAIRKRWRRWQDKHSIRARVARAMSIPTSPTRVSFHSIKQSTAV

Rattus norvegicus [4] = experiment: Anxiolytic activity in swim stress-loaded Sprague-Dawley rat assessed as increase in time spent in open arms at 3 mg/kg, po after 1 hr by plus-maze test; type: functional, organism-based; design: dose 3 mg/kg
How it was run: (§2)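 Male Sprague–Dawley rats (230–280 g) given 0.5% MC vehicle or compound orally 1 h before testing. Rats forced to swim 90 s in 22 °C water, then placed at the maze centre facing a closed arm. Behaviour video-tracked for 5 min; time in open arms and open-arm entries scored. 16 rats per group, mean ± S.E.; Dunnett test against vehicle.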

[5] = Half life in rat at 3 mg/kg, po; type: ADME, organism-based; design: dose 3 mg/kg, route oral; conditions: in vivo
How it was run: (§3)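 Fasted male rats (n = 4) given 3 mg/kg orally in saline with 0.5% MC (w/v). Jugular vein blood (heparinized syringe) taken at 1, 2, 4, 6, 8, 24, 48, 72 h. Plasma obtained by centrifugation and stored at −70 °C. AUC, Cmax, Tmax and T1/2 derived from the plasma concentration time course.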

[6] = Oral bioavailability in rat at 3 mg/kg; type: ADME, organism-based; conditions: in vivo
[7] = Tmax in rat at 3 mg/kg, po; type: ADME, organism-based; design: dose 3 mg/kg, route oral; conditions: in vivo; how it was run: as §3
[8] = Half life in rat at 0.3 mg/kg, iv; type: ADME, organism-based; design: dose 0.3 mg/kg, route intravenous; conditions: in vivo
How it was run: (§4)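 Fasted male rats (n = 4) dosed intravenously at 0.3 mg/kg. Samples ice-chilled and centrifuged to plasma, then stored at −70 °C. AUC, T1/2, Vss and CL taken from the plasma concentration time course.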

[9] = AUC (infinity) in rat at 0.3 mg/kg, iv; type: ADME, organism-based; design: time infinity, dose 0.3 mg/kg, route intravenous; conditions: plasma; how it was run: as §4
[10] = Volume of distribution at steady state in rat at 0.3 mg/kg, iv; type: ADME, organism-based; design: dose 0.3 mg/kg, route intravenous; conditions: in vivo, read-out: Vdss; how it was run: as §4
Rattus norvegicus [11] = experiment: Anxiolytic activity in swim stress-loaded Sprague-Dawley rat assessed as increase in time spent in open arms at 10 mg/kg, po after 1 hr by plus-maze test; type: functional, organism-based; design: dose 10 mg/kg; how it was run: as §2
[12] = biological target: T2, Corticotropin-releasing factor receptor 1; experiment: Displacement of [125I]CRF from corticotropin-releasing factor receptor 1 in rat brain membranes after 2 hrs by gamma counting; type: cell membranes
[13] = Total clearance in rat at 0.3 mg/kg, iv; type: ADME, organism-based; design: dose 0.3 mg/kg, route intravenous; conditions: in vivo; how it was run: as §4
[14] = Ratio of drug level in brain to plasma in rat at 3 mg/kg, po after 1 hr; type: ADME, organism-based; design: dose 3 mg/kg, route oral; conditions: read-out: BPR
[15] = AUC (infinity) in rat at 3 mg/kg, po; type: ADME, organism-based; design: time infinity, dose 3 mg/kg, route oral; conditions: plasma; how it was run: as §3
[16] = Cmax in rat at 3 mg/kg, po; type: ADME, organism-based; design: dose 3 mg/kg, route oral; conditions: in vivo; how it was run: as §3

Row | Compound | pIC50 [1] | pEC50 [2] | other results
1 | CCC(CC)Nc1c2c(nc3c(-c4ccc(OC)cc4C)c(CSC)nn13)CCC2 | 6.21 |  | 
2 | CCC(CC)Nc1c2c(nc3c(-c4ccc(OC)cc4C)cnn13)CCC2 | 6.62 |  | 
3 | CCC(CC)Nc1c2c(nc3c(-c4ccc(OC)cc4C)c(C)nn13)CSC2 | 7.43 | 6.82 | 
4 | CCC(CC)Nc1c2c(nc3c(-c4ccc(OC)cc4C)c(C)nn13)CCC2 | 7.43 | 6.77 | 
5 | CCC(CC)Nc1c2c(nc3c(-c4ccc(OC)cc4C)c(C(F)(F)F)nn13)CCC2 | 7.23 |  | 
6 | CCC(CC)Nc1c2c(nc3c(-c4cc(C)c(OC)cc4C)c(C)nn13)CCC2 | 7.66 | 7.33 | 
7 | CCC(CC)Nc1c2c(nc3c(-c4ccc(OC)cc4Cl)c(C)nn13)OCC2 | 7.08 | 8.10 | 
8 | CCC(CC)Nc1c2c(nc3c(-c4ccc(OC)cc4C)c(C)nn13)CCS2 | 7.10 |  | 
9 | CCC(CC)Nc1c2c(nc3c(-c4ccc(OC(F)F)cc4Cl)c(C)nn13)CCC2 | 8.52 | 6.70 | 
10 | CCC(CC)Nc1c(C)c(C)nc2c(-c3ccc(OC)cc3Cl)c(C)nn12 | 7.31 | 7.00 | 
11 | CCC(CC)Nc1c2c(nc3c(-c4ccc(OC)cc4C)c(C)nn13)CCN2 | 6.77 |  | 
12 | CCC(CC)Nc1c2c(nc3c(-c4ccc(OC)cc4SC)c(C)nn13)CCC2 | 7.31 |  | 
13 | CCC(CC)Nc1c2c(nc3c(-c4ccc(OC)cc4Cl)c(C)nn13)CCO2 | 8.15 | 8.40 | 
14 | CCC(CC)Nc1c2c(nc3c(-c4ccc(OC)cc4Cl)c(C)nn13)CCC2 [ONO-2333MS] | 8.40 | 7.40 | pEC50 [3]: 7.40; Activity (Rattus norvegicus [4]): Active; half-life [5]: 7.8 h; bioavailability [6]: 22%; Tmax [7]: 1 h; half-life [8]: 4.7 h; AUC(0-inf) [9]: 278 ng·h/mL; Vd [10]: 1.78 L/kg; Activity (Rattus norvegicus [11]): Active; pIC50 [12]: 8.15; clearance [13]: 18 mL/min/kg; Kp at 1 h [14]: 0.4; AUC(0-inf) [15]: 608 ng·h/mL; Cmax [16]: 87.1 ng/mL
15 | CCC(CC)Nc1c2c(nc3c(-c4ccc(OC)cc4C)c(C)nn13)CCO2 | 7.51 | 6.19 | 
16 | CCC(CC)Nc1c2c(nc3c(-c4c(C)cc(OC)cc4C)c(C)nn13)CCC2 | 8.05 | 7.10 | 
17 | CCc1nn2c(NC(CC)CC)c3c(nc2c1-c1ccc(OC)cc1C)CCC3 | 7.01 |  | 
18 | CCC(CC)Nc1c2c(nc3c(-c4ccc(OC)cc4C)c(C4CCC4)nn13)CCC2 | 6.31 |  | 
19 | CCOc1ccc(-c2c(C)nn3c(NC(CC)CC)c4c(nc23)CCC4)c(Cl)c1 | 7.15 |  | 
20 | CCC(CC)Nc1c2c(nc3c(-c4ccc(Cl)cc4Cl)c(C)nn13)CCC2 | 7.43 | 6.70 | 
21 | CCC(CC)Nc1cc(C)nc2c(-c3ccc(OC)cc3C)c(C)nn12 |  |  | pIC50 [2]: 8.00
22 | CCC(CC)Nc1c2c(nc3c(-c4ccc(C)cc4C)c(C)nn13)CCC2 | 7.14 | 6.04 | 
23 | CCC(CC)Nc1c2c(nc3c(-c4ccc(OC)cc4Cl)c(C)nn13)COC2 | 7.66 | 7.18 | 
24 | CCC(CC)Nc1c2c(nc3c(-c4cc(C)ccc4C)c(C)nn13)CCC2 | 6.09 |  | 
25 | CCC(CC)Nc1c2c(nc3c(-c4ccc(N(C)C)cc4C)c(C)nn13)CCC2 | 7.42 |  | 
26 | CCC(CC)Nc1c2c(nc3c(-c4ccc(OC(F)(F)F)cc4Cl)c(C)nn13)CCC2 | 7.82 |  | 
27 | CCC(CC)Nc1cc(C)nc2c(-c3ccc(OC)cc3Cl)c(C)nn12 | 8.22 | 7.51 | 
28 | CCC(CC)Nc1c2c(nc3c(-c4ccc(OC)cc4C)c(C)nn13)COC2 | 7.46 | 7.12 | 
29 | CCC(CC)Nc1c2c(nc3c(-c4ccc(F)cc4C)c(C)nn13)CCC2 | 7.03 |  | 
30 | CCC(CC)Nc1c2c(nc3c(-c4ccc(OC)c(OC)c4)c(C)nn13)CCC2 | 6.22 |  | 
